Tests used:
[1] = target: T1, Prostaglandin E synthase (Homo sapiens, UniProt O14684); assay: Inhibition of mPGES1
T1 sequence (O14684 whole entry): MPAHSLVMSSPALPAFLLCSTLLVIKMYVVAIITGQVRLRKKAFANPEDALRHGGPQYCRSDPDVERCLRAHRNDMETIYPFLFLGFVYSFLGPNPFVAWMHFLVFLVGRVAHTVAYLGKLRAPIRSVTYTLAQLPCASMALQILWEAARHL
Summary of the method: (§1)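 Enzyme in 100 mM potassium phosphate pH 6.2 with 2.5 mM glutathione, compound added in DMSO. Reaction started with PGH2 (final 2 µM), stopped with 2.5 mM FeCl2, diluted 120-fold into ELISA buffer. PGE2 by ELISA against a standard curve. % control set between reference-inhibited and enzyme-only controls; IC50 by 4-parameter log fit of duplicate data.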

[2] = target: T2, Prostaglandin G/H synthase 2 (Homo sapiens, UniProt P35354); assay: Inhibition of human COX2 in IL1-beta treated human FF cells assessed as blockade of SnCl2-mediated PGH2 to PGF2alpha conversion after 50 mins by ELISA; assay type: cell-based
T2 sequence (P35354 whole entry): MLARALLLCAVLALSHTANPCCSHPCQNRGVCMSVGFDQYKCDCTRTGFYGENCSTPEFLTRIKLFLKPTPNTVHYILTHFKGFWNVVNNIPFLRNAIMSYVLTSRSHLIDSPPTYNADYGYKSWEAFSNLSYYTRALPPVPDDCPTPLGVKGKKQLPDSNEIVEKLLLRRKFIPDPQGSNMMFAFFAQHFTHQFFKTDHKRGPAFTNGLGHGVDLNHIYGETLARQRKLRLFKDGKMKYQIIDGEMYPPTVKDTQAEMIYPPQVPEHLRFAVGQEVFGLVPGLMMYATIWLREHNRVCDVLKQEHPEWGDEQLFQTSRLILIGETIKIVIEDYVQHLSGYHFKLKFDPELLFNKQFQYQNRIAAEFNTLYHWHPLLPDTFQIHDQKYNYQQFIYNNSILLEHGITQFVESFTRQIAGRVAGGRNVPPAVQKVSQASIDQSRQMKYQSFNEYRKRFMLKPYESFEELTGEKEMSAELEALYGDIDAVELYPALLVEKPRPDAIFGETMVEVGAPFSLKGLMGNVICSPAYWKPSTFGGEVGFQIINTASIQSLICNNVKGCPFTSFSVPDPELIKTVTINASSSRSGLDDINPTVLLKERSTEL
Summary of the method: (§2)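 Human fetal fibroblasts in DMEM/15% FBS at 37 °C, 5% CO2; after 20–24 h, stimulated 20–24 h with 1 ng/mL IL-1β, washed, compound 50 min in serum-free DMEM, then 10 µM arachidonic acid 10 min. PGE2 by ELISA. For PGF2α, SnCl2 added after compound for 10 min before arachidonic acid. IC50 from duplicate data.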

[3] = target: T1, Prostaglandin E synthase; assay: Inhibition of human mPGES1 in IL1-beta treated human FF cells assessed as blockade of PGH2 to PGE2 conversion after 50 mins by ELISA; assay type: cell-based; summary of the method: as §2
[4] = target: T1, Prostaglandin E synthase; assay: Inhibition of human mPGES1 assessed as PGE2 level after 41 sec by ELISA; summary of the method: as §1

SMILES	IC50 [1] [µM]	IC50 [2] [µM]	IC50 [3] [µM]	IC50 [4] [µM]
Fc1cccc(Cl)c1-c1nc(-c2ccc(C#Cc3ccc(C(F)(F)F)cc3)nc2)c(Br)[nH]1	0.0008	–	–	–
O=C(Nc1ccc(Nc2ccc(Cl)cc2)cc1)C1=C(O)c2ccccc2S(=O)(=O)N1	–	> 100	4.24	0.15
O=C(Nc1ccc(Oc2ccc(Cl)cc2)cc1)C1=C(O)c2ccccc2S(=O)(=O)N1	–	70	6.73	0.53
O=C(Nc1ccc(-c2cccc(Cl)c2Cl)cc1)C1=C(O)c2ccccc2S(=O)(=O)N1	–	44.4	< 0.92	0.038
O=C(Nc1ccc(-c2cccc(Cl)c2)cc1)C1=C(O)c2ccccc2S(=O)(=O)N1	–	74.7	3.44	0.86
Cc1ccc(-c2ccc(NC(=O)C3=C(O)c4ccccc4S(=O)(=O)N3)cc2)cc1C	–	> 57.7	< 0.75	< 0.026
COc1ccc2c(c1)C(O)=C(C(=O)Nc1ccc(-c3ccc(Cl)c(Cl)c3)cc1)NS2(=O)=O	–	> 100	1.29	0.69
O=C(Nc1ccc(-c2ccc(Cl)c(Cl)c2)cc1)C1=C(O)c2ccc(O)cc2S(=O)(=O)N1	–	–	–	0.18
O=C(Nc1ccc(-c2ccc(Cl)cc2Cl)cc1)C1=C(O)c2ccccc2S(=O)(=O)N1	–	> 74.8	< 0.76	0.043
O=C(Nc1ccc(-c2ccc(Cl)nc2)cc1)C1=C(O)c2ccccc2S(=O)(=O)N1	–	–	–	12.7
O=C(Nc1ccc(-c2ccc(Cl)c(Cl)c2)nc1)C1=C(O)c2ccccc2S(=O)(=O)N1	–	33.7	0.69	0.16
COc1ccc(-c2ccc(NC(=O)C3=C(O)c4ccccc4S(=O)(=O)N3)cc2)cc1OC	–	–	–	32.2
COc1ccc2c(c1)S(=O)(=O)NC(C(=O)Nc1ccc(-c3ccc(Cl)c(Cl)c3)cc1)=C2O	–	–	–	3.05
O=C(Nc1ccc(-c2ccc(Cl)c(Cl)c2)cn1)C1=C(O)c2ccccc2S(=O)(=O)N1	–	–	–	65.6
O=C(Nc1ccc(-c2ccccc2)cc1)C1=C(O)c2ccccc2S(=O)(=O)N1	–	92.6	6.73	3.13

— ChEMBL document CHEMBL1154975, “Selective inducible microsomal prostaglandin E(2) synthase-1 (mPGES-1) inhibitors derived from an oxicam template” (Bioorg Med Chem Lett, 2010)
